# Laboratory results reported in PMC3821033 (FEBS Open Bio, 2013).
# Tests used:
# Type in all cases: biochemical
# [1] = target: T1, FNI (Lactococcus cremoris, UniProt A2RID7); test: 1H NMR of product after […] h; conditions: 5 mM MgCl2, 10 μM FMN, 5 mM NADH, 2 mM DTT, pH 7.0, 30 °C
# T1 sequence (A2RID7 1-349): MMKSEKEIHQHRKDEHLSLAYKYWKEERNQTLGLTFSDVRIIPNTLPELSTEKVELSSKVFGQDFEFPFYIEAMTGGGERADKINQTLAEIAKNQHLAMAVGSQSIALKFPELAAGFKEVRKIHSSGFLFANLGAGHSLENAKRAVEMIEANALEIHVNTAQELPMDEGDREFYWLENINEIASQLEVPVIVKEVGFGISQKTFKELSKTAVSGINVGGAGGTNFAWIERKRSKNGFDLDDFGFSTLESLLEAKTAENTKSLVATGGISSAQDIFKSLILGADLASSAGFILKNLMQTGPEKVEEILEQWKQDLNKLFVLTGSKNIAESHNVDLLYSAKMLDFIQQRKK
# [2] = target: T2, LDHA (Lactococcus cremoris, UniProt A2RKA4); test: activation of NADH-coupled activity; conditions: 200 µM, allosteric activator, Tris-maleate pH 7.0, 30 °C
# T2 sequence (A2RKA4 1-325): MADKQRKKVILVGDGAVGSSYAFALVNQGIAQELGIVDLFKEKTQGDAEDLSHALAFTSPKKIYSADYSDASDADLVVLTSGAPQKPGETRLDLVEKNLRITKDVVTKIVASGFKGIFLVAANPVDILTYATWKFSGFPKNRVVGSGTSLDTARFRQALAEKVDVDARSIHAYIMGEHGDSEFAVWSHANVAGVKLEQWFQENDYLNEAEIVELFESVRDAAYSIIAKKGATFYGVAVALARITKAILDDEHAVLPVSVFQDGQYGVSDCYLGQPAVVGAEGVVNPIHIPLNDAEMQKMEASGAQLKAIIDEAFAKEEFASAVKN
# How it was run: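 Recombinant His-tagged LDHA from L. lactis MG1363, expressed in E. coli Transetta (DE3) (0.5 mM IPTG, 30 °C, 4 h) and purified on Ni-NTA with imidazole elution. Pyruvate reduction was followed spectrophotometrically as the decrease in NADH absorbance at 340 or 380 nm, at 30 °C in 100 mM Tris–maleate pH 7.0, with about 40–200 ng/ml enzyme; 1 unit = 1 μmol/min.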
# [3] = target: T2, LDHA; test: inhibition of NADH-coupled activity; conditions: read-out: % remaining rate at 8 mM
# [4] = target: T2, LDHA; test: inhibition of NADH-coupled activity; conditions: inhibitor; both reaction directions; 1 mM FBP, pH 7.0, 30 °C
structure (smiles),measurement,setting,value
CC(C)=CCOP(=O)(O)OP(=O)(O)O [dimethylallyl diphosphate],1H NMR of product after 15 h,[1],appearance of signals for dimethylallyl diphosphate
O=P(O)(O)OC[C@H]1OC(O)(COP(=O)(O)O)[C@@H](O)[C@@H]1O (some centres unmarked) [FBP],Pyruvate reduction (%),[2],66 ± 4.7%
Nc1ncnc2c1ncn2[C@@H]1O[C@H](COP(=O)(O)OP(=O)(O)OP(=O)(O)O)[C@@H](O)[C@H]1O [ATP],remaining activity at 8000 µM,[3],> 80%
Nc1ncnc2c1ncn2[C@@H]1O[C@H](COP(=O)(O)OP(=O)(O)O)[C@@H](O)[C@H]1O [ADP],inhibition of NADH-coupled activity,[4],ADP was shown to be a more severe inhibitor
C=C(C)CCOP(=O)(O)OP(=O)(O)O [IPP],1H NMR of product after 15 h,[1],conversion of IPP to dimethylallyl diphosphate was observed
